In assay [1] the target is Epidermal growth factor receptor (Homo sapiens, UniProt P00533). Briefly: Inhibition of Epidermal growth factor receptor autophosphorylation in A431 cells. The class given is cell-based, A-431. In a few lines:
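A431 cells, starved overnight in serum-free medium, were exposed to compound for 2 h and then stimulated with 100 ng/mL EGF for 10 min. Cells were extracted in lysis buffer (Hepes pH 7.5, 1% Triton), and EGFR tyrosine autophosphorylation was read by immunoblotting.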

In assay [2] the target is Fibroblast growth factor receptor 1 (Homo sapiens, UniProt P11362). Nature of the assay: Inhibition of Fibroblast growth factor receptor 1 autophosphorylation in PAE cells. The class given is cell-based, Sus scrofa.
In assay [3] the target is T1, Beta-adrenergic receptor kinase 1 (Homo sapiens, UniProt P25098).
T1 sequence (P25098 whole entry): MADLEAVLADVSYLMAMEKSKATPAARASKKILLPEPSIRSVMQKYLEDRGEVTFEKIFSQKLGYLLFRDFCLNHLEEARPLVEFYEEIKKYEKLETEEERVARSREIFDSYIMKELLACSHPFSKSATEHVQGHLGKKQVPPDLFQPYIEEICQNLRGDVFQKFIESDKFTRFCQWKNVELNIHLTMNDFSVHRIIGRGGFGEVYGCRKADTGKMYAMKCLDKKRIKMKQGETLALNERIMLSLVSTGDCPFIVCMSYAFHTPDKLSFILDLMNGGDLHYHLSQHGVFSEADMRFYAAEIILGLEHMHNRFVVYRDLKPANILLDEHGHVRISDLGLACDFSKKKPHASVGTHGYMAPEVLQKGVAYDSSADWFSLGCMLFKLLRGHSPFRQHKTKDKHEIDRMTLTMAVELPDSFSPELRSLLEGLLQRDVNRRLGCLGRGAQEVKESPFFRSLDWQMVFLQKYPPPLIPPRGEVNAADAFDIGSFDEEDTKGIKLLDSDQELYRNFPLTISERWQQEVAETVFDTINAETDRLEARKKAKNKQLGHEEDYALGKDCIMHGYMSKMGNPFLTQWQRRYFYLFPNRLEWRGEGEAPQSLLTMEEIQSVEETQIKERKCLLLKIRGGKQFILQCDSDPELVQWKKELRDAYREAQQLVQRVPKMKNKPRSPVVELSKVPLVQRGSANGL
Nature of the assay: Inhibition of G-protein coupled receptor kinase 2 (GRK2) in vitro phosphorylation. The essentials: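 GRK2 was assayed in vitro using lysates of GRK2-overexpressing 293 cells as the kinase source. Rhodopsin purified from bovine rod outer segments served as substrate.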

The target of assay [4] is Platelet-derived growth factor receptor alpha (Homo sapiens, UniProt P16234). Nature of the assay: Inhibition of Platelet-derived growth factor receptor alpha autophosphorylation in PAE cells. The class given is cell-based, Sus scrofa. In a few lines:
(§1)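 Porcine aortic endothelial cells expressing human PDGF α- or β-receptor were used. Receptor autophosphorylation in the intact cells was read by immunoblotting.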

For assay [5], the target named is T2, Platelet-derived growth factor receptor beta (Homo sapiens, UniProt P09619). Briefly: Inhibition of Platelet-derived growth factor receptor beta autophosphorylation in PAE cells. The class given is cell-based, Sus scrofa. The essentials: as §1
Assay [6] addresses T2, Platelet-derived growth factor receptor beta. Briefly: Inhibition of Platelet-derived growth factor receptor beta kinase activity in Sf9-expressed GST-fusion protein. The essentials:
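A constitutively active GST fusion of the PDGFβ-receptor cytoplasmic domain was expressed in Sf9 cells. The isolated fusion protein was tested in an in vitro autophosphorylation assay at 10 µM ATP.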

Assay [7] shares this target. Nature of the assay: Inhibition of purified Platelet-derived growth factor receptor beta kinase activity. The essentials:
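PDGFβ-receptor kinase was purified from membranes of a receptor-overexpressing cell line. Inhibition was tested in an in vitro autophosphorylation assay at 10 µM ATP.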

Assay [8] can be described thus: Inhibition of Protein kinase C isoforms epsilon and iota in vitro phosphorylation. The essentials:
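RGS-His6-tagged PKC isoforms were expressed transiently in COS-7 cells and purified from lysate on Ni-NTA, with imidazole elution. Reactions ran 10 min at 30 °C, and phosphocellulose-bound radioactivity was counted.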

In assay [9] the target is Platelet-derived growth factor receptor (Homo sapiens, UniProt P09619+P16234). Briefly: Antitumor activity measured by the inhibition of platelet-derived growth factor receptor autophosphorylation in intact Swiss 3T3 cells. The class given is cell-based. The essentials:
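Quiescent Swiss 3T3 fibroblasts moved to serum-free DMEM and exposed to compound in DMSO (final 1%) for 2 h. They were then stimulated with 100 ng/mL human recombinant PDGF-BB for 10 min at room temperature and lysed. Autophosphorylation was read by immunoblotting. Four to eight concentrations were tested across 2 orders of magnitude, and IC50 came from curve fitting over three independent experiments.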

The target in assay [10] is T3, Protein kinase C epsilon type (Homo sapiens, UniProt Q02156).
T3 sequence (Q02156 whole entry): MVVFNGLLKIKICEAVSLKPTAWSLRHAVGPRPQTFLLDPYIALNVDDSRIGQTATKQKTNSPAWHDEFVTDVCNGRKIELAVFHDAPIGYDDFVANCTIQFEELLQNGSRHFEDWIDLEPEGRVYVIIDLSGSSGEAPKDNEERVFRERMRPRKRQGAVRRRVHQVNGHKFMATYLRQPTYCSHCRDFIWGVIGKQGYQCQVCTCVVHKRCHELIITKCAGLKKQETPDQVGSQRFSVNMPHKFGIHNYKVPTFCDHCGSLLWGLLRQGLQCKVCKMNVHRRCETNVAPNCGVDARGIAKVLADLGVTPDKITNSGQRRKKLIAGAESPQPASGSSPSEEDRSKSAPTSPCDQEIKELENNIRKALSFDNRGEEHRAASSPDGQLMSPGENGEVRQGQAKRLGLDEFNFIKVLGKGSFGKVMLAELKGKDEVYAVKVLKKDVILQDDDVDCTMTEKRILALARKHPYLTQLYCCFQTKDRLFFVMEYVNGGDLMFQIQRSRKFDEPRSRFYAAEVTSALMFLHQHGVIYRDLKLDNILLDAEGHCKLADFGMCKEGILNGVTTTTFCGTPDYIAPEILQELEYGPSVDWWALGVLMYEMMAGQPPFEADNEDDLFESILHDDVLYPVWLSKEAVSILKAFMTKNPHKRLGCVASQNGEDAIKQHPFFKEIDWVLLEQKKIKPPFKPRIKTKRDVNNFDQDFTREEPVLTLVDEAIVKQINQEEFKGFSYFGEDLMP
Briefly: Inhibition of His-tagged Protein kinase C epsilon over-expressed in COS7 cells. It counts as cell-based, COS-7. The essentials: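 RGS-His6-tagged PKC was transiently expressed in COS-7 cells, purified on Ni-NTA agarose and eluted with 500 mM imidazole. Reactions ran 10 min at 30 °C; phosphocellulose binding and scintillation counting gave the read-out.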

The target in assay [11] is Proto-oncogene tyrosine-protein kinase Src (Homo sapiens, UniProt P12931). Briefly: Inhibition of Src protein tyrosine kinase. In a few lines: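 Src-dependent tyrosine phosphorylation was measured in intact src-transformed NIH3T3 fibroblasts, with immunoblot read-out.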

SMILES strings stand for the structures.

As a reminder, the IC50 is the concentration at which inhibition is half-maximal.

T2 sequence (P09619 whole entry, the tested form may be a part): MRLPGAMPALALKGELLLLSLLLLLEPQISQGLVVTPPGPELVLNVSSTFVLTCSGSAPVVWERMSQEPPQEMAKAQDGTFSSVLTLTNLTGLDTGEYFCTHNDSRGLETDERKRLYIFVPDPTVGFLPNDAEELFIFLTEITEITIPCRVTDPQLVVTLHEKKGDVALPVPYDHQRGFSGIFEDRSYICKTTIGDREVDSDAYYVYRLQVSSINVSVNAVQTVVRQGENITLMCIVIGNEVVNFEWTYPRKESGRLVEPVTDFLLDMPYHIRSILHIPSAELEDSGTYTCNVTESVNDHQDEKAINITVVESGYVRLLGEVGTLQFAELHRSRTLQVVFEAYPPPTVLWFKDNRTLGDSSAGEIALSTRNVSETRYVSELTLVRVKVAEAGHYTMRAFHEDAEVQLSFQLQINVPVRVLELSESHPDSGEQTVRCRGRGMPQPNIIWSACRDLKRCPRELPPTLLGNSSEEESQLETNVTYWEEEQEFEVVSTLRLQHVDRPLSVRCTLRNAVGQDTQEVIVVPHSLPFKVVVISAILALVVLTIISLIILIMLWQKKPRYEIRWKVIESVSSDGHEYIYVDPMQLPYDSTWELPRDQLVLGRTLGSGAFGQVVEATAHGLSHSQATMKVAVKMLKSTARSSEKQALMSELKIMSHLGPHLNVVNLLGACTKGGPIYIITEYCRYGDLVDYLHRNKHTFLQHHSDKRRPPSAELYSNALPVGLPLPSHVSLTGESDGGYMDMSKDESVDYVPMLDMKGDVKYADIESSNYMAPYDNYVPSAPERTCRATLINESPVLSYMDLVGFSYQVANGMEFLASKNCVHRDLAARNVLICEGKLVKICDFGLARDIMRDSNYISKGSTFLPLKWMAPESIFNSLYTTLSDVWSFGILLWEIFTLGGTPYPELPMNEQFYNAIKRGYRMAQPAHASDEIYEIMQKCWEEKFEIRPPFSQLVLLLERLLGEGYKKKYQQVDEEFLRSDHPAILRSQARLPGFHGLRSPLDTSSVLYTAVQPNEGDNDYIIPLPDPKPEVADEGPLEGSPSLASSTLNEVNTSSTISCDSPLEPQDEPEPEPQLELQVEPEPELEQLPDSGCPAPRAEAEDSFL
Chain of Platelet-derived growth factor receptor alpha (P16234 whole entry): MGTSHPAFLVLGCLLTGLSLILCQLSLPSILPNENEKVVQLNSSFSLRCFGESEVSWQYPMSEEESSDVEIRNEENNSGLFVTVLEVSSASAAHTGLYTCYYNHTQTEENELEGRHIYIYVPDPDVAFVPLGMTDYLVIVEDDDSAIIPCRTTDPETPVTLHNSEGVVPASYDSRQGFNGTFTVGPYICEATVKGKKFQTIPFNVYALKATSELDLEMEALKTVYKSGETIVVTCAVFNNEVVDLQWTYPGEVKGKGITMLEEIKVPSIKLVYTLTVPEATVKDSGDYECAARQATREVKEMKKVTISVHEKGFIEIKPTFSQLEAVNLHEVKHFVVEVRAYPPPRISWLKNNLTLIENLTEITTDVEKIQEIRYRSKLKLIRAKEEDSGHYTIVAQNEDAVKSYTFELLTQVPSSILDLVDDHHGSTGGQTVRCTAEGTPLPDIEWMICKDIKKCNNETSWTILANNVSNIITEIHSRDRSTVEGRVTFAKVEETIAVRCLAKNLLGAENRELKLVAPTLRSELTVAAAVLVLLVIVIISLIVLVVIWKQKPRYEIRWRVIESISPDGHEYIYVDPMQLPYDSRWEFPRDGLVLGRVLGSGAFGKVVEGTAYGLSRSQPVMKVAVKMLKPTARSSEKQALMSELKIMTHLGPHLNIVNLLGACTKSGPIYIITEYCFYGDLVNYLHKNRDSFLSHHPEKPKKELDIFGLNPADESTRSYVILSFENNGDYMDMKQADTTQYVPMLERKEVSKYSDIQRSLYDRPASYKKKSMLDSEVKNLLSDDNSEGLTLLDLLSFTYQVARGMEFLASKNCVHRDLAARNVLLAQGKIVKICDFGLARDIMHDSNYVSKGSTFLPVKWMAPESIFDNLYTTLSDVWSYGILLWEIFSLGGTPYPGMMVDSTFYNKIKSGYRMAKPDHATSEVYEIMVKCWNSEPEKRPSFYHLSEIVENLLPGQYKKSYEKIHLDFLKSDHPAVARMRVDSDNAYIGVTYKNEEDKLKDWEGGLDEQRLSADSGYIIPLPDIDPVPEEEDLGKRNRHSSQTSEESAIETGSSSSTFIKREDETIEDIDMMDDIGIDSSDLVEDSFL
Chain of Proto-oncogene tyrosine-protein kinase Src (P12931 2-536 limits assumed): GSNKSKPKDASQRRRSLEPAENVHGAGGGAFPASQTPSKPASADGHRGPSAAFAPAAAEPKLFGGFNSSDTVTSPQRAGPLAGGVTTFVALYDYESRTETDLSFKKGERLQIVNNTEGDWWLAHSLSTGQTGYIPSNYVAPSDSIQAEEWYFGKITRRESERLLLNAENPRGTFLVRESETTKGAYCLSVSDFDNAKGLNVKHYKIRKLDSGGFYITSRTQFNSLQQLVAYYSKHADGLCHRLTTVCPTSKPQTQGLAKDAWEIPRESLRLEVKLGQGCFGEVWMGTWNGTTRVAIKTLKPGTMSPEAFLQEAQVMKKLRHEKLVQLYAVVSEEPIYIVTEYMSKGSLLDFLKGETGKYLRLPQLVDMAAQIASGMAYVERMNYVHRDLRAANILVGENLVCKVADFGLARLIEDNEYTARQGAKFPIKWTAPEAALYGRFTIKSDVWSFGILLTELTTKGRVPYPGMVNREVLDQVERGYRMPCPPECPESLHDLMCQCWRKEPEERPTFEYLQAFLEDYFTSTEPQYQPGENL
Chain of Fibroblast growth factor receptor 1 (P11362 whole entry): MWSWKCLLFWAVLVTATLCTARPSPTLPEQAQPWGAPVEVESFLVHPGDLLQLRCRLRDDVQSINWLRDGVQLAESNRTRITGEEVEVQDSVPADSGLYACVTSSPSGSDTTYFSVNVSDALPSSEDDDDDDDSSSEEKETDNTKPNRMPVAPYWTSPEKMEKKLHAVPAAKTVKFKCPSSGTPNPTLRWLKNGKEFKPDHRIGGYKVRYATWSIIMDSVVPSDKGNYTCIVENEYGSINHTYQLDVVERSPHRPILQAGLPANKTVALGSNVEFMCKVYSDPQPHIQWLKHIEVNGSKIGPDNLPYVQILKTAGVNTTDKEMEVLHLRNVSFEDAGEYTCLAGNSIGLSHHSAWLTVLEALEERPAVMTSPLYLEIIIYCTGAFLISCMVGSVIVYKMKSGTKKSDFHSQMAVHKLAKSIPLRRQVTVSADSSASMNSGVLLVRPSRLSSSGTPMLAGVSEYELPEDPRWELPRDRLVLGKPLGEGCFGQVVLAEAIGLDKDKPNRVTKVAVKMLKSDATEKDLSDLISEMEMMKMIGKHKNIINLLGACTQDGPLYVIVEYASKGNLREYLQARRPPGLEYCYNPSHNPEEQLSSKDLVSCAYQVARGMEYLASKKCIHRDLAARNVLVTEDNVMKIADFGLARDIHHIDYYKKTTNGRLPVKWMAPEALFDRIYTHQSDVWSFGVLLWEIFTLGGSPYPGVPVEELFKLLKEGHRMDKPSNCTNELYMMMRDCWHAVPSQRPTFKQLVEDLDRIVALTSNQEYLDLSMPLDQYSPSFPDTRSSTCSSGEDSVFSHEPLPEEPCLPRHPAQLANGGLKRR
Chain of Epidermal growth factor receptor (P00533 whole entry): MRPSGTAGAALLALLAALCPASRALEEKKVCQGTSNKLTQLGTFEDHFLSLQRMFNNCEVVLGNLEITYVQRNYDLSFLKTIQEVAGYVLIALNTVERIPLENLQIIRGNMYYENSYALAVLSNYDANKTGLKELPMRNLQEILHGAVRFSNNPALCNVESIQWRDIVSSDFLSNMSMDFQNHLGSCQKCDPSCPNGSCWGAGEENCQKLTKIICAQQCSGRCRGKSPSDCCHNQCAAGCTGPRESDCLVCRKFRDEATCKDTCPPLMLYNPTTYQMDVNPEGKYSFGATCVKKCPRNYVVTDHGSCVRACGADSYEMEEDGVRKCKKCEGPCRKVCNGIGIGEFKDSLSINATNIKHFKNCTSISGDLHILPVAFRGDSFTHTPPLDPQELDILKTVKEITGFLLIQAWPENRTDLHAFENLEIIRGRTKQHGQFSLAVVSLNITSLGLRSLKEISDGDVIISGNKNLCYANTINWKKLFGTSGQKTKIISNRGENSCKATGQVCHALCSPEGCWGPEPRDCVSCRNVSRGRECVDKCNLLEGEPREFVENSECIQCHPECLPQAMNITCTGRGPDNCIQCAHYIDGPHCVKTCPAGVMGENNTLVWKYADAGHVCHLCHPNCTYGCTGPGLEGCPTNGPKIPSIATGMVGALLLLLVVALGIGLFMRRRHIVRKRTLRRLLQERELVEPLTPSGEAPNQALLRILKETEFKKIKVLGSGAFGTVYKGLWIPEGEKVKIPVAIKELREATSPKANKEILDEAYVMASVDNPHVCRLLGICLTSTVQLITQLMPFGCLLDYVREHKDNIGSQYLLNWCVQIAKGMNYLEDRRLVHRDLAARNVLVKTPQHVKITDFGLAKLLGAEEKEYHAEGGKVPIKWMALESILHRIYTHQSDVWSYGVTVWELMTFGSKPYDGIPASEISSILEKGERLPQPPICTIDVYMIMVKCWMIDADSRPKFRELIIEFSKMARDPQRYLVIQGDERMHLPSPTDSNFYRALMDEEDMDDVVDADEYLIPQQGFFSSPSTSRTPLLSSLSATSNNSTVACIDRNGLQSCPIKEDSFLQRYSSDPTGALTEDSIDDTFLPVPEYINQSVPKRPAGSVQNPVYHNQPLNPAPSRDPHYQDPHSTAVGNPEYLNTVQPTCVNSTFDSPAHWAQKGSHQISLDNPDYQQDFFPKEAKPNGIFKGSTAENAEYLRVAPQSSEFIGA

Consider `CN(C)CC(=O)Oc1ccc2[nH]c(C(=O)c3cc4ccccc4[nH]3)cc2c1`, for which the IC50 is above 30000 nM in assay [1]; above 10000 nM in assay [2]; above 100000 nM in [3]; 100 nM in assay [4]; 100 nM in [5]; 1300 nM in [6]. Moreover, the half-inhibitory concentration (IC50) in [7] is 100 nM; in assay [8], 15100 nM; in assay [9] it was 100 nM; in [10], 30000 nM; in assay [11], above 30000 nM.
As for `COCC(=O)Oc1ccc2[nH]c(C(=O)c3cc4ccccc4[nH]3)cc2c1`, the IC50 is above 30000 nM in [1]; above 10000 nM in assay [2]; above 100000 nM in assay [3]; 300 nM in assay [4]; 100 nM in [5]; 4200 nM in assay [6]. In addition, the 50% inhibitory concentration (IC50) in assay [7] was 20 nM; in assay [8], 20400 nM; in assay [9] it was 200 nM; in [10] it was above 100000 nM; in assay [11], above 30000 nM.

For the origin of these results see ChEMBL document CHEMBL1135728, “Bis(1H-2-indolyl)methanones as a novel class of inhibitors of the platelet-derived growth factor receptor kinase” (J Med Chem, 2002).
